Hits are enriched below; roughly 2.3% of the tested compounds scored in any of these assays.
TPT1 inhibitor – C. albicans TPT1 enzyme inhibition | 0.81% of 300,000 active | AID 1962 | inhibition, % at 5 µM | recombinant caTPT1, FP RNA substrate dephosphorylation;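 active = inhibition above the mean of all tested compounds plus 3 SD, set per screening campaign, cut at about 24% in these data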;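 also: plate controls were DMSO alone for no effect and ferristatin control at 100 nM for full effect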
Myeloid diff MLP – promotes myeloid progenitor differentiation. ER-HoxA9 myeloid progenitors, lysozyme-GFP differentiation, flow cytometry. calls only at 10 µM. 1% of 360,000 active. AID 624256;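 active = normalized GFP-positive differentiation at or above the plate's own cutoff, the solvent-only control mean plus 3 SD; inconclusive = no clear call, values can overlap the other calls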;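 also: cells exposed to compound for four days before flow analysis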
HNF4A DNA FP – change in binding of human HNF4 alpha to DNA. HNF4a-FITC DNA binding, fluorescence polarization, 1 h. activity change, % at 10 µM. 0.3% of 360,000 active; in the data active = activity change above about 30%, passing the limit was not always enough
Rpn11 block – Rpn11 (human) deubiquitinase inhibition; O00487; human 26S proteasome, Ub4-pepOG fluorescence polarization; 20S core pre-blocked with epoxomicin; inhibition, % at 20 µM; 0.59% of 360,000 active; AID 588493;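 active = inhibition at 20 µM, scaled to each plate's controls, above about 33%, limit read from the data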
Target sequence (O00487 whole entry, looked up): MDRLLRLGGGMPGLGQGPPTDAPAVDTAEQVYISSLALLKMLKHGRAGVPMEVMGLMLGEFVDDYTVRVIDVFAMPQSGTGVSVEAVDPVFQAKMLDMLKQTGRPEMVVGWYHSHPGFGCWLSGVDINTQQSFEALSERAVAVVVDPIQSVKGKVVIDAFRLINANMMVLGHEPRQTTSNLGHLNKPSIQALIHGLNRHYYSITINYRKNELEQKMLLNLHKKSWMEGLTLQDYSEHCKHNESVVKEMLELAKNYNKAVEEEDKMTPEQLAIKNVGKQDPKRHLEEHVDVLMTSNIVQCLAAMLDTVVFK
CSN deneddyl inh – inhibitors of human CSN-mediated cullin deneddylation. Q92905. Purified CSN, SCF-Nedd8-OG deneddylation, fluorescence polarization. inhibition, % at 12.5 µM. 0.38% of 360,000 active. AID 651999;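 active = pattern-corrected inhibition above about 35%, with an unprinted fluorescence ratio check between 0.5 and 1.5, limit read from the data, passing the limit was not always enough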;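 also: 0% = enzyme with substrate and 100% = substrate without enzyme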
Target sequence (Q92905 whole entry, looked up, one chain of several): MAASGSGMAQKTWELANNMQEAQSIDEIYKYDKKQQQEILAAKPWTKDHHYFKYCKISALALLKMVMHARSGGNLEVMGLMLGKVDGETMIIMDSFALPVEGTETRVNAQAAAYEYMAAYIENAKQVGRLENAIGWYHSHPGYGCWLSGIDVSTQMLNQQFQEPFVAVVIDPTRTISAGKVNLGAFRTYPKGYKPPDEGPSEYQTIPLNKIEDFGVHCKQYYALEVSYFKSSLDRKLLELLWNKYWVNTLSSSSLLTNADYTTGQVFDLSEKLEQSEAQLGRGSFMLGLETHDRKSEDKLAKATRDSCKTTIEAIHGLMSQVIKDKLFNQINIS
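Detection – fluorescence polarization · System – HEK293T-derived human Csn5 enzyme · Controls – substrate-only high control, full reaction low control · Timing – 90 min, room temperature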
The depositor's hits bear a star; i = inactive; ? = inconclusive; . = not tested or not shown; + = active, no number; ! = a repeat was not active.

SMILES	TPT1 inhibitor	Myeloid diff MLP	HNF4A DNA FP	Rpn11 block	CSN deneddyl inh
CC(C)NC(=O)C1(C)CN(S(C)(=O)=O)CC(=O)N1Cc1ccc2c(c1)OCO2 (stereo unspecified)	.	i	4.0	.	-2.1
Cc1ccc(Cn2ccc(NC(=O)c3cc(-c4ccc5c(c4)OCO5)on3)n2)cc1	.	i	-2.3	-1.8	112.2*
O=S(=O)(NCCc1ccccc1)c1ccc(Br)cc1	-0.3	i	-3.7	-2.1	3.6
c1cc(CNCCCN2CCOCC2)ccn1	3.1	i	-0.4	8.0	5.2
CCOc1cc(-c2nc(C)c(C(C)=O)n2O)ccc1OCC(=O)Nc1cccc(C)c1	-1.3	i	1.1	-0.8	0.7
NC(Cc1ccc(C(F)(F)F)cc1)c1csc(Nc2ccc(C(=O)NCc3ccco3)cn2)n1 (stereo unspecified)	.	i	6.0	12.5	6.2
CS(=O)(=O)c1ccc(C(=O)Nc2cc(-c3ccccc3)nn2-c2ccccc2)cc1	1.4	i	-1.2	3.4	-1.8
CCOc1ccccc1C1C(C#N)=C(N)Oc2n[nH]c(CC)c21 (stereo unspecified)	-0.1	i	2.6	1.1	4.5
CO[C@@H]1CN(C)C(=O)c2ccc(NC(=O)c3ccccc3F)cc2OC[C@@H](C)N(CC2CCOCC2)C[C@@H]1C	.	i	7.9	.	-2.2
C[C@@H]1ON(C)[C@H]2C[C@H]3c4[nH]c5ccccc5c4CCN3C[C@@H]12	.	+	2.2	2.5	0.1
CCOC(=O)C1=C(C)N=c2s/c(=C/c3ccc(OCC(=O)O)cc3)c(=O)n2C1c1ccc(F)cc1 (stereo unspecified)	0.5	+	0.4	13.1	5.7
COCC(C)n1c(-c2ccc3c(c2)NC(=O)CO3)csc1=Nc1ccc(OC(F)F)cc1 (stereo unspecified)	-0.1	+!	0.6	0.7	-6.2
N#Cc1c(N)n(CCc2ccc(F)cc2)c2nc3ccccc3nc12	7.4	i	5.0	17.1	25.4
O=[N+]([O-])c1ccc(NN=Cc2ccccc2)nc1	.	i	7.8	12.3	5.3
O=c1cc(-c2ccccc2[N+](=O)[O-])oc2ccccc12	-0.4	+	-0.5	2.9	-2.4
O=C(CCC(=O)c1cccs1)NCc1ccccc1Cl	.	i	4.5	8.6	6.4
CC(=O)COc1ccc2c(c1C)O/C(=C\c1ccco1)C2=O	9.6	+	0.5	29.5	16.0
COc1ccc(C(=O)Nc2cc(-c3ccccc3)nn2-c2ccccc2F)cc1	-1.6	+	1.7	1.0	0.8
Cc1ccccc1-c1nc(-c2ccc(NC(=O)c3ccc4c(c3)OCO4)cc2)no1	2.4	+	5.6	3.8	7.1
CN1CCN(S(=O)(=O)c2ccc(NC(=S)NC(=O)c3ccc(Cl)cc3)cc2)CC1	.	i	-1.6	7.5	-6.2
CCCCn1nnnc1C(c1cccc2ccccc12)N1CCN(C/C=C/c2ccccc2)CC1 (stereo unspecified)	.	i	1.8	-4.5	1.8
Cc1ccc(/C=C/C(=O)Nc2cccc(S(=O)(=O)N3CCOCC3)c2)o1	2.2	+	4.3	2.4	4.2
OC(c1ccccc1)(c1nc(-c2ccc3c(c2)OCO3)cs1)C(F)(F)F (stereo unspecified)	.	i	2.2	3.8	-2.6
CCN(CC)C1=N/C(=C\c2ccco2)C(=O)N1c1ccccc1	16.3	i	8.3	9.8	11.7
COc1ccc2c(COC(=O)c3n[nH]c4ccccc34)cc(=O)oc2c1	2.4	i	1.5	27.5	38.4*
SMILES	TPT1 inhibitor	Myeloid diff MLP	HNF4A DNA FP	Rpn11 block	CSN deneddyl inh
C=CCN1C(=O)C2(OCCCO2)c2cc(Cl)ccc21	-2.8	i	1.2	-5.4	2.0
CC(C)C(=O)NCCc1nc(-c2ccc(Cl)cc2)no1	1.2	i	7.8	-1.2	-0.3
CCN1C[C@@H]2[C@@H]3C(=O)N(C)C(=O)[C@@H]3[C@](Cc3ccccc3)(C1=O)N2C(=O)c1ccc(Cl)c(Cl)c1	.	i	-1.7	4.1	0.1
COCCNc1nnc(Cc2ccccc2)c(=O)[nH]1	-1.1	+	-1.1	-1.6	-4.9
NNC(=O)c1ccc(Oc2cc(Cl)cc(Cl)c2)o1	-1.6	+	-3.2	-5.0	4.2
Cc1ccc(NC(=O)N2CCC(NC(=O)c3ccco3)CC2)cc1	3.0	+	1.5	-3.2	2.7
CCOC(=O)C1=C(CSc2nc(-c3ccccc3)ccc2C#N)OC(N)=C(C#N)C1c1ccc(OC)cc1 (stereo unspecified)	22.7	+	39.3*	.	20.2
FC(F)(F)c1ccc(C2[C@H]3CN(Cc4cccnc4)[C@H](c4ccccc4)C34CC2(c2cccnc2)C4)cc1 (stereo partly specified)	-0.9	i	1.2	18.5	0.2
NS(=O)(=O)c1ccc(NC2(C(=O)O)CCCC2)cc1	-3.0	+	-0.7	-8.8	4.6
COc1ccccc1C(=O)Nc1ccc2c(c1)n(C)c(=O)n2C	1.5	i	-1.4	-5.2	-2.7
CCOC(=O)[C@]12CCCC=C1N(CCC1=CCCCC1)C(=O)[C@H](CC(=O)NCc1ccccc1)C2	.	i	2.9	.	2.1
COc1cccc(-c2nn(C)c3sc(C(=O)N4CCN(c5ccccn5)CC4)cc23)c1	-4.8	+	1.0	-0.4	1.2
CCN(C[C@H]1N[C@@](Cc2ccccc2)(C(=O)OC)[C@H]2C(=O)N(Cc3ccccc3)C(=O)[C@@H]12)C(=O)Nc1ccc(C)cc1	.	i	-1.9	3.4	0.9
CC(C)C(=O)N1CCC1(C)C(=O)Nc1ccc2[nH]ccc2c1 (stereo unspecified)	.	i	2.6	2.9	1.7
CSc1ccccc1C(=O)NCCCn1ccnc1	-1.2	i	-0.2	-1.7	1.6
O=C(COC(=O)CNC(=O)c1cccc([N+](=O)[O-])c1)NCc1ccco1	3.8	+	2.5	-0.7	-0.8
C=CCc1ccc(OCC(O)CN2CCCCC2)c(OC)c1 (stereo unspecified)	-2.9	i	50.3*	0.3	1.1
COc1ccc(CN=CC2=C(O)CNC2=O)cc1	-1.2	i	-0.8	-0.1	-10.2
Cn1nccc1C(=O)Nc1sc2c(c1C#N)CCCC2	0.9	i	-0.4	-9.0	5.0
O=C(Nc1ccccc1)c1cc(C2COCCN2C(=O)CCCc2ccccc2)on1 (stereo unspecified)	.	i	0.9	-1.6	-1.0
Cc1ccc(-c2cn(-c3ccc(SC(F)F)cc3)c3[n+]2CCC3)cc1	1.3	+	-0.2	-6.9	0.8
O=C1NC(c2ccccc2)=C(c2ccc3ccccc3n2)C(c2ccccc2)N1 (stereo unspecified)	1.9	i	2.3	1.9	0.9
Cc1n[nH]c(C)c1N1C(=O)c2cccc3c(N4CCCCCC4)ccc(c23)C1=O	-6.9	+	-86.2	-113.9	-70.1
O=C(O)CC(Cn1[nH]nnc1=S)c1ccccc1 (stereo unspecified)	-5.4	+	1.0	4.1	2.8
O=C(CC(=O)c1ccccc1)Nc1ccc([N+](=O)[O-])cc1	.	i	-0.6	-11.8	1.8
NNC(=O)c1cc2c(s1)CCCCCC2	-3.0	+	4.8	-2.1	0.5
O=S1(=O)CC(N2CCC(Cc3ccccc3)CC2)CN1CCc1ccccc1 (stereo unspecified)	.	i	-1.7	8.2	3.6
COc1cc(C2C(C#N)=C(N)OC3=C2C(=O)CCC3)c([N+](=O)[O-])cc1OC (stereo unspecified)	-44.4	i	-96.9	-106.5	-8.9

Compound activity (PubChem BioAssay)
